≈ marks a conversion by molar mass, not a printed value. Calls of active or inactive are those of the source. No cut-off for these calls is given here.
Tests used:
[1] = molecular target: B1 bradykinin receptor (Homo sapiens) (UniProt P46663); assay: Displacement of [3H](Des-Arg10)-Kallidin from human bradykinin B1 receptor at 10 uM
[2] = molecular target: Neuronal acetylcholine receptor (Rattus norvegicus) (UniProt P04757+P09483+P12389+P12390+P12392+P43144+Q9JLB5+P12391+P43143+P20420+Q05941); assay: Displacement of [125I]epibatidine from human nAchR at 10 uM; type: protein-complex assay
CYP2D6 = CYP2D6 (Homo sapiens, UniProt P10635); assay: Inhibition of human CYP2D6 at 10 uM; type: ADME
Cricetinae = assay: Displacement of [3H]glyburide from hamster KATP channel at 10 uM
Mus musculus [3] = assay: Toxicity in Venezuelan equine encephalitis virus TC83 infected C3H/HeN mouse assessed as induction of lethargy at 40 mg/kg/day, ip BID for 4 days; type: organism-based; set-up: route intraperitoneal; conditions: in vivo, 96 h
[4] = molecular target: Androgen receptor (Rattus norvegicus) (UniProt P15207); assay: Displacement of [3H]mibolerone from rat androgen receptor at 10 uM
Rattus norvegicus [5] = species: Rattus norvegicus; assay: Displacement of [3H]GABA from rat GABA transporter at 10 uM
[6] = molecular target: D(2) dopamine receptor (Homo sapiens) (UniProt P14416); assay: Displacement of [3H]spiperone from human dopamine D2S receptor at 10 uM
[7] = molecular target: Histamine H2 receptor (Homo sapiens) (UniProt P25021); assay: Displacement of [3H]N-alpha-Methylhistamine from human histamine H3 receptor at 10 uM
[8] = system: Venezuelan equine encephalitis virus; assay: Antiviral activity against Venezuelan equine encephalitis virus TrD infected in Vero 76 cells assessed as reduction in viral titer at 0.5 uM by crystal violet staining based microplaque assay relative to untreated control; type: functional, organism-based
Mus musculus [9] = assay: Toxicity in Venezuelan equine encephalitis virus TC83 infected C3H/HeN mouse assessed as induction of ruffled fur at 5 mg/kg/day, ip BID for 4 days; type: organism-based; set-up: route intraperitoneal; conditions: in vivo, 96 h
Mus musculus [10] = assay: Toxicity in Venezuelan equine encephalitis virus TC83 infected C3H/HeN mouse assessed as induction of hunched posture at 40 mg/kg/day, ip BID for 4 days; type: organism-based; set-up: route intraperitoneal; conditions: in vivo, 96 h
[11] = molecular target: D(4) dopamine receptor (Homo sapiens) (UniProt P21917); assay: Displacement of [3H]spiperone from human dopamine D4.2 receptor at 10 uM
Rattus norvegicus [12] = species: Rattus norvegicus; assay: Displacement of [3H]kainic acid from rat kainate receptor at 10 uM
Plasma [13] = assay: Stability in mouse plasma assessed as parent compound remaining after 3 hrs; type: ADME, cell-free
Rattus norvegicus [14] = species: Rattus norvegicus; assay: Displacement of [3H]rolipram from rat Rolipram binding site at 10 uM
[15] = molecular target: 5-hydroxytryptamine receptor 2B (Homo sapiens) (UniProt P41595); assay: Displacement of [3H]lysergic acid diethylamide from human 5HT2B receptor at 10 uM
Mus musculus [16] = assay: Toxicity in Venezuelan equine encephalitis virus TC83 infected C3H/HeN mouse assessed as body weight loss at 5 mg/kg/day, ip BID for 4 days; type: organism-based; set-up: route intraperitoneal; conditions: in vivo, 96 h
Rattus norvegicus [17] = species: Rattus norvegicus; assay: Displacement of [35S]ATP-alphaS from rat P2Y channel at 10 uM
[18] = system: Venezuelan equine encephalitis virus; assay: Antiviral activity against Venezuelan equine encephalitis virus TC83 infected in Vero 76 cells assessed as reduction in virus-induced cytopathic effect after 2 days by Celltiter-Glo reagent based assay; type: functional, organism-based; conditions: TC83, Vero 76, 48 h
[19] = molecular target: 5-hydroxytryptamine receptor 3A (Homo sapiens) (UniProt P46098); assay: Displacement of [3H]GR-65630 from human 5HT3 receptor at 10 uM
[20] = system: Venezuelan equine encephalitis virus; assay: Antiviral activity against Venezuelan equine encephalitis virus TC83 infected in Vero 76 cells assessed as reduction in viral titer by crystal violet staining based microplaque assay relative to untreated control; type: functional, organism-based; conditions: TC83, Vero 76
[21] = molecular target: T1, GABA-A receptor; anion channel (Homo sapiens) (UniProt P14867+P47870+P18507+P28472+P48169+Q99928+Q9UN88+P34903+O00591+O14764+Q8N1C3+P18505+P78334+P47869+P31644+Q16445); assay: Displacement of ABC from rat GABAA receptor central flunitrazepam site at 10 uM; type: protein-complex assay; conditions: target entry is the homologue from another species
[22] = molecular target: Cysteinyl leukotriene receptor 1 (Homo sapiens) (UniProt Q9Y271); assay: Displacement of [3H]LTD4 from human CysLT1 receptor at 10 uM
[23] = molecular target: Epidermal growth factor receptor (Homo sapiens) (UniProt P00533); assay: Displacement of [125I]EGF from human EGFR at 10 uM
[24] = molecular target: Beta-2 adrenergic receptor (Homo sapiens) (UniProt P07550); assay: Displacement of [3H]CGP-12177 from human adrenergic beta2 receptor at 10 uM
[25] = Aqueous solubility in PBS buffer; type: physicochemical
How it was run: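 Solubility measured in 1× PBS at pH 7.4.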

Plasma [26] = assay: Protein binding in mouse plasma at 1 uM; type: ADME, cell-free
[27] = Protein binding in human plasma at 10 uM; type: ADME, cell-free; conditions: read-out: PPB (converted)
[28] = molecular target: Glucocorticoid receptor (Homo sapiens) (UniProt P04150); assay: Displacement of [3H]dexamethasone from human glucocorticoid receptor at 10 uM
[29] = molecular target: Alpha-2A adrenergic receptor (Homo sapiens) (UniProt P08913); assay: Displacement of [3H]MK-912 from human adrenergic alpha2A receptor at 10 uM
[30] = molecular target: Kappa-type opioid receptor (Homo sapiens) (UniProt P41145); assay: Displacement of [3H]diprenorphine from human kappa opiate receptor at 10 uM
Cytochrome P450 1A2 = Cytochrome P450 1A2 (Homo sapiens, UniProt P05177); assay: Inhibition of human CYP1A2 at 10 uM; type: ADME
How it was run: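 Human CYP inhibition run with reference inhibitors as controls: α-naphthoflavone for CYP1A2 and ketoconazole for CYP3A4.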

[31] = molecular target: T1, GABA-A receptor; anion channel (Homo sapiens); assay: Displacement of ABC from rat GABAA receptor central muscimol site at 10 uM; type: protein-complex assay; conditions: target entry is the homologue from another species
[32] = Plasma concentration in C57BL/6 mouse at 5 mg/kg, ip administered as single dose measured after 120 mins by LC/MS analysis based RACE assay; type: ADME, organism-based; set-up: dose 5 mg/kg, route intraperitoneal
How it was run: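 Single intraperitoneal dose of 1, 5 or 10 mg/kg given to C57BL/6 mice, 3 mice per dose and time point, with a vehicle-control cohort. Plasma was sampled at 20 and 120 min post-dose and drug level measured by LC/MS. Each time point averaged two injections (<20% difference); values are means ± standard deviation in μM.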

Chain of D(4) dopamine receptor (Homo sapiens) (P21917 whole entry): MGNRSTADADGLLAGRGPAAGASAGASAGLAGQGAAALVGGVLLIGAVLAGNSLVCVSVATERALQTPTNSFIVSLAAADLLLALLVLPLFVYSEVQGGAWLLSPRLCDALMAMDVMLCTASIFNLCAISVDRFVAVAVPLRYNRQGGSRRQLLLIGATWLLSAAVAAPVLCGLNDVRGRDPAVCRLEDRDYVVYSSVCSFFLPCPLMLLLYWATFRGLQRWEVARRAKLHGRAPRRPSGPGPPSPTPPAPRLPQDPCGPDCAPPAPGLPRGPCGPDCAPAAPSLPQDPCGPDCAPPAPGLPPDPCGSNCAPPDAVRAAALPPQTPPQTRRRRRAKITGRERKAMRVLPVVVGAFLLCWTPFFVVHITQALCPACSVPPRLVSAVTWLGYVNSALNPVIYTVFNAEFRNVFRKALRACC
Chain of D(2) dopamine receptor (Homo sapiens) (P14416 whole entry): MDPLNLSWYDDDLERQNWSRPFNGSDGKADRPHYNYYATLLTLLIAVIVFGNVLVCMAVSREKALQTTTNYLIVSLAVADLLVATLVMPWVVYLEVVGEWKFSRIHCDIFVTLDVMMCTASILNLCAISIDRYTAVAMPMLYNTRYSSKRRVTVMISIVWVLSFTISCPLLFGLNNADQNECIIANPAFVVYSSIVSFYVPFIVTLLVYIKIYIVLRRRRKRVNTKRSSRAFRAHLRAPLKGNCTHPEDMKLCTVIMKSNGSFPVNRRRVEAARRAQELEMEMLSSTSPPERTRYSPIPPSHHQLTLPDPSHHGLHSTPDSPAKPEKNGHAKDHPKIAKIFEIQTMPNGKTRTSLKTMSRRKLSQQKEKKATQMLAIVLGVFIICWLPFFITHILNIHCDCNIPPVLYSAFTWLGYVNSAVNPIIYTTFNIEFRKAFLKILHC
Chain of Cytochrome P450 1A2 (P05177 whole entry): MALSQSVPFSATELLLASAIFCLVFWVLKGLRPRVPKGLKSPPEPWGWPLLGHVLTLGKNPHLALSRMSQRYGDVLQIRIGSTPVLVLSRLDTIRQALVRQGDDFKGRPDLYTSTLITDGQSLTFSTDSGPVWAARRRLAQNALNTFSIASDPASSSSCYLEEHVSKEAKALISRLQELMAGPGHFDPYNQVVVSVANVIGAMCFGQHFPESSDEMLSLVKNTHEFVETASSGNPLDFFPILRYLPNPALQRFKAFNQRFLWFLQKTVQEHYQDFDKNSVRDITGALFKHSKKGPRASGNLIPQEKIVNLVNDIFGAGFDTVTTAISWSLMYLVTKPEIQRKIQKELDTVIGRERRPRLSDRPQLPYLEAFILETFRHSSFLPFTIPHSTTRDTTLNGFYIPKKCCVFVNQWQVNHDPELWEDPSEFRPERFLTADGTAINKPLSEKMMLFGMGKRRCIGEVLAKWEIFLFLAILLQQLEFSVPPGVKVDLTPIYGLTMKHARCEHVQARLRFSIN
Chain of Glucocorticoid receptor (Homo sapiens) (P04150 whole entry): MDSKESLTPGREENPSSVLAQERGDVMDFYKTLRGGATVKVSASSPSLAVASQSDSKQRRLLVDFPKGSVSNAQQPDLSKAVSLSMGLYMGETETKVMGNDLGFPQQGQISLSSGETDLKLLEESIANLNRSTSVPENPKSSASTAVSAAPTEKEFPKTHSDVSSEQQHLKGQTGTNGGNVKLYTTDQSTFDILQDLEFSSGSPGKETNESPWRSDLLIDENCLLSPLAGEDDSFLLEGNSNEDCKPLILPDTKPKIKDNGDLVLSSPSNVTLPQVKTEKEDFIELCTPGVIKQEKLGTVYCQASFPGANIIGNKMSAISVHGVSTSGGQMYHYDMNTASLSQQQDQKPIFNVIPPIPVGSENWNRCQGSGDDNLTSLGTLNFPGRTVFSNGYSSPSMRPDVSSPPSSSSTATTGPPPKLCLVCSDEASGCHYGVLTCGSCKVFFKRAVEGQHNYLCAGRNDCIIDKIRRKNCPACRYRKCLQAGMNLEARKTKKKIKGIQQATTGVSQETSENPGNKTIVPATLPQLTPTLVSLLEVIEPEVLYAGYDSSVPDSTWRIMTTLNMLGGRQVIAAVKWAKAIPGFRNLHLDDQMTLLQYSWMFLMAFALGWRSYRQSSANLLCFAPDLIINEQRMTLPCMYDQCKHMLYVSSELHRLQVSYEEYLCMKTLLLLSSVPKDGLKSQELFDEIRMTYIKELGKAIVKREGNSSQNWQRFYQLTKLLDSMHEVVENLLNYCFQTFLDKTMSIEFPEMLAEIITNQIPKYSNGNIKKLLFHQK
Chain of Histamine H2 receptor (Homo sapiens) (P25021 whole entry): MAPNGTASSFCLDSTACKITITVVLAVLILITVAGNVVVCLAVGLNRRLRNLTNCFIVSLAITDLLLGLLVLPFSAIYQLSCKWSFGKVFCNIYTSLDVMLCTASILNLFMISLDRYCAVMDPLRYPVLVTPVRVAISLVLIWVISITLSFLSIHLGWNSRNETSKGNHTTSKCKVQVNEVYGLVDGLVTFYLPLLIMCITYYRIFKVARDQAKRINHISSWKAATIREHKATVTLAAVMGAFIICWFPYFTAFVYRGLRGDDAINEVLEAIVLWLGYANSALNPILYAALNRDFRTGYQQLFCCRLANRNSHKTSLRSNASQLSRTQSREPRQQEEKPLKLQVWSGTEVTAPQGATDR
Chain of 5-hydroxytryptamine receptor 3A (Homo sapiens) (P46098 whole entry): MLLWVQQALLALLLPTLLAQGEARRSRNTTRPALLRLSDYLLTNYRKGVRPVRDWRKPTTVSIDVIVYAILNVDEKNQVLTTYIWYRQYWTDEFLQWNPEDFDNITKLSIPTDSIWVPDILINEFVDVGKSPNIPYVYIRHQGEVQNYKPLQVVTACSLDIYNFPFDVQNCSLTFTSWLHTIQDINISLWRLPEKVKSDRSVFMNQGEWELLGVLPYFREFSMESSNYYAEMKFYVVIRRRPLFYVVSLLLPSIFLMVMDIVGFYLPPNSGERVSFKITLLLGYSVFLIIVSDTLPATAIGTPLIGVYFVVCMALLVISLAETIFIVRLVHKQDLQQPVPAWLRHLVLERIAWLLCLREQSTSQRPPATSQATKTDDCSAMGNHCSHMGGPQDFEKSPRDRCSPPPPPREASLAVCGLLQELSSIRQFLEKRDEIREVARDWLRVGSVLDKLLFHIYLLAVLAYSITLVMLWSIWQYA
Chain of CYP2D6 (P10635 whole entry): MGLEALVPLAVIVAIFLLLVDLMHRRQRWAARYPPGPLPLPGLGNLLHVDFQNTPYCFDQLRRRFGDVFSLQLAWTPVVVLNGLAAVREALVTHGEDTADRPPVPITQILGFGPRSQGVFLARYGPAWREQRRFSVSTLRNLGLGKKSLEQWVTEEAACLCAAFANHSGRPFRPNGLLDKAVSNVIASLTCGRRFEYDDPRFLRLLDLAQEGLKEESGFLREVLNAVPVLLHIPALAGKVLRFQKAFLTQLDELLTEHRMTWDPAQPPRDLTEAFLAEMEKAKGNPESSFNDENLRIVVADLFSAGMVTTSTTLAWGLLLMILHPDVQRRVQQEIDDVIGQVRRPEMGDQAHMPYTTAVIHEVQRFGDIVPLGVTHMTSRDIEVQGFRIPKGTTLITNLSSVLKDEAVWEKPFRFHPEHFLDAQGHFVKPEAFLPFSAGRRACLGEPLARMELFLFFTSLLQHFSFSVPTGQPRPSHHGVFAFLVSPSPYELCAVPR
Chain of Epidermal growth factor receptor (Homo sapiens) (P00533 whole entry): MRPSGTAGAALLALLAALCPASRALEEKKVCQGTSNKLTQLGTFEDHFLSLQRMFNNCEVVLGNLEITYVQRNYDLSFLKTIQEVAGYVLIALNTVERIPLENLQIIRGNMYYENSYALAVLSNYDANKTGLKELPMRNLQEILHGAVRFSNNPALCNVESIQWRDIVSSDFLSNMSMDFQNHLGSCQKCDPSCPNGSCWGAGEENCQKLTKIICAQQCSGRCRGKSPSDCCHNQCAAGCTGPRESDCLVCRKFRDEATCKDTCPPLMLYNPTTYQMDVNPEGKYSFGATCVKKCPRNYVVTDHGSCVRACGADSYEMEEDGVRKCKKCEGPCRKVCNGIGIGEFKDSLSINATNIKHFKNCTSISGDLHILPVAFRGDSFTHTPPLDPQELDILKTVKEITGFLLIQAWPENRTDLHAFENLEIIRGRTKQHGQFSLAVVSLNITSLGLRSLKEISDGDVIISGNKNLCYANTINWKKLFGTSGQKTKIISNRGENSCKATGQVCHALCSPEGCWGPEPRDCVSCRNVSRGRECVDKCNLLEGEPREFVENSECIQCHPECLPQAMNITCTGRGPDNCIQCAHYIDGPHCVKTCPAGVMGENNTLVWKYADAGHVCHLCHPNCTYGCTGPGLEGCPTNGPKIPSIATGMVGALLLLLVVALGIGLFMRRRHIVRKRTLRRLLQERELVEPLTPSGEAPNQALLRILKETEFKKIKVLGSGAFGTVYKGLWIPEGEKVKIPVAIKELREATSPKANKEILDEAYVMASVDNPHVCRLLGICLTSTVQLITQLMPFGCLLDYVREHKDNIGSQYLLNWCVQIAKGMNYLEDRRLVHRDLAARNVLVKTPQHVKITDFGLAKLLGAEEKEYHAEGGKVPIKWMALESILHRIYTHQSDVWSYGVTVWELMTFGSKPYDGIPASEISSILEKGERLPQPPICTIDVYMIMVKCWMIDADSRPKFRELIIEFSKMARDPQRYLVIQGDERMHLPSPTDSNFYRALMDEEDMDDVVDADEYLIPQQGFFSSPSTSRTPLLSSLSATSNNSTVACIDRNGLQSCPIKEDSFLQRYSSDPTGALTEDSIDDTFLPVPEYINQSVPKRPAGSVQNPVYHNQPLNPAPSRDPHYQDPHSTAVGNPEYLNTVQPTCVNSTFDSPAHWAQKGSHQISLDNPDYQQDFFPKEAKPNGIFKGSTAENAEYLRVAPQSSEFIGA

CN1CCN(C)/C(=N/c2ccc([N+](=O)[O-])cc2C(=O)Nc2ccccc2)C1 showed an inhibition [1] of 9.23%, an inhibition [2] of 10.8% and an inhibition at 10 µM (CYP2D6) of 28%. The inhibition (Cricetinae) was 4.77%, the Activity (Mus musculus [3]) was “Non-toxic” and the inhibition [4] was 1.1%. For the same compound, the inhibition (Rattus norvegicus [5]) was 0.42%, the inhibition [6] was 9.08% and the inhibition [7] was 15.8%. The inhibition [8] was “Active”, the Activity (Mus musculus [9]) was “Non-toxic” and the Activity (Mus musculus [10]) was “Non-toxic”. It also gave an inhibition [11] of 11.2%, an inhibition (Rattus norvegicus [12]) of 22.3% and a Stability (Plasma [13]) of 65.4%. The inhibition (Rattus norvegicus [14]) was 34.9%, the inhibition [15] was 10% and the Activity (Mus musculus [16]) was “Non-toxic”. It also gave an inhibition (Rattus norvegicus [17]) of 6.41%, an EC50 [18] of 30 nM and an inhibition [19] of 1.64%. It also gave an EC50 [20] of 170 nM, an inhibition [21] of 15.2% and an inhibition [22] of 10.9%. For the same compound, the inhibition [23] was -2.63%, the inhibition [24] was 6.39% and the solubility [25] was 40.4 µg/mL (≈ 110 µM). The PPB (Plasma [26]) was 85%, the fraction unbound at 10 µM [27] was 0.23 and the inhibition [28] was 10.2%. The inhibition [29] was -0.5%, the inhibition [30] was 9.71% and the “inhibition (INH)” value (Cytochrome P450 1A2) was 1.5%. The inhibition [31] was 0.52% and the concentration at 2 h [32] was 290 nM.

— ChEMBL document CHEMBL3352189 (J Med Chem, 2014)
